Publication PMC6476708 (Psychopharmacology, 2018)

Assays:
DAT [1] = molecular target: T1, DAT (Rattus norvegicus, UniProt P23977); experiment: Uptake inhibition of [3H]dopamine in rat brain synaptosomes; format: biochemical; settings: for DAT/SERT ratio ([DAT IC50]^−1/[SERT IC50]^−1): synaptosome uptake assays, higher value indicates greater DAT-selectivity
SERT [2] = molecular target: T2, SERT (Rattus norvegicus, UniProt P31652); experiment: Uptake inhibition of [3H]5-HT in rat brain synaptosomes; format: biochemical
T2 sequence (P31652 whole entry): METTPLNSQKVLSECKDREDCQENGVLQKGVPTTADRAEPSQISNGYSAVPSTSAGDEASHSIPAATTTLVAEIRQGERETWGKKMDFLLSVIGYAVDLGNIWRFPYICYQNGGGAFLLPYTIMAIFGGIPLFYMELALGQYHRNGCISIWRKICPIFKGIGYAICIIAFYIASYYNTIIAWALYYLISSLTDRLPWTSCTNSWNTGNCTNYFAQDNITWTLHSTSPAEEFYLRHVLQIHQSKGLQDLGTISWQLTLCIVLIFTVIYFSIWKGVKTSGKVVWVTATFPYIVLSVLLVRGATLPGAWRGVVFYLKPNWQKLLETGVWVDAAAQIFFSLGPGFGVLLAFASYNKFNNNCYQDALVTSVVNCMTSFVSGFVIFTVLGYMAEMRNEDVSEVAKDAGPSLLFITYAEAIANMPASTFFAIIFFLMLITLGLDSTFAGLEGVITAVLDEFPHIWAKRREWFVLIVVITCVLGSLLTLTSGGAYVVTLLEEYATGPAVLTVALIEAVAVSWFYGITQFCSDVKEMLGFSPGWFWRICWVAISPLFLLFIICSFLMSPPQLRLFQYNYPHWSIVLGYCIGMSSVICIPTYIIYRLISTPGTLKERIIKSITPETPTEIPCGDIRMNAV

human DAT [3] = molecular target: T3, human DAT (Homo sapiens, UniProt Q01959); experiment: Uptake inhibition in HEK-293 cells expressing human DAT; format: cell-based
T3 sequence (Q01959 whole entry): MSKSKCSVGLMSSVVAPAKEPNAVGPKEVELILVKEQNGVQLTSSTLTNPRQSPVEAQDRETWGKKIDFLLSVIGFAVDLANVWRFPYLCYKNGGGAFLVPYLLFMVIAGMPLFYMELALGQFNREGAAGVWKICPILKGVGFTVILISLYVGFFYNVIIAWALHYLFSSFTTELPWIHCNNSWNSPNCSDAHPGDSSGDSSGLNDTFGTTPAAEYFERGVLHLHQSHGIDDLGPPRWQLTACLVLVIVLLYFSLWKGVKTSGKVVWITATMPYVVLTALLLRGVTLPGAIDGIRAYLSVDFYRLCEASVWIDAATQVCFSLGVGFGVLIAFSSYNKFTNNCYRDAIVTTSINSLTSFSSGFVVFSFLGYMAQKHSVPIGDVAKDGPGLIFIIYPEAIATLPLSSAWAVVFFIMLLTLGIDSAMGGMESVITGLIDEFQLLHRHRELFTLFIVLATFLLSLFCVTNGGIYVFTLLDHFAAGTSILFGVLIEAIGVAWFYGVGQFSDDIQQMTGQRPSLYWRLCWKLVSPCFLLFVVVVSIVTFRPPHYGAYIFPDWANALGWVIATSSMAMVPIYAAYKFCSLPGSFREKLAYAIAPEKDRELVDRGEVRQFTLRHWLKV

human SERT [4] = molecular target: T4, human SERT (Homo sapiens, UniProt P31645); experiment: Uptake inhibition in HEK-293 cells expressing human SERT; format: cell-based
T4 sequence (P31645 whole entry): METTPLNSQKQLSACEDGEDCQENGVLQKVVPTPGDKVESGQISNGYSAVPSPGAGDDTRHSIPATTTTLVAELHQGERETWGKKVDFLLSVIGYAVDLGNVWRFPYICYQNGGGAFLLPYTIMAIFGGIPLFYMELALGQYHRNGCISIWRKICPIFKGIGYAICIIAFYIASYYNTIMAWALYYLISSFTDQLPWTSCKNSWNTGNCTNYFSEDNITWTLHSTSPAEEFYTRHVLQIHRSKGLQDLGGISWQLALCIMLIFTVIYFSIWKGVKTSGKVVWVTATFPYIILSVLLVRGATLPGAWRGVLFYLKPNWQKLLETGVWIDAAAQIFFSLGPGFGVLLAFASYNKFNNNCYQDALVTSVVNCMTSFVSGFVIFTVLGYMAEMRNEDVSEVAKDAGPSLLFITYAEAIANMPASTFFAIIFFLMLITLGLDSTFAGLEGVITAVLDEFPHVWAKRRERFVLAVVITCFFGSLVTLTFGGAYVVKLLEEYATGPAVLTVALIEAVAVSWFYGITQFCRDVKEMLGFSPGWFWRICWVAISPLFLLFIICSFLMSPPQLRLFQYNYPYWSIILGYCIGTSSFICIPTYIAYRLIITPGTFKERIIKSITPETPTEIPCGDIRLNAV

DAT [5] = molecular target: T1, DAT; experiment: Release of [3H]MPP+ from rat brain synaptosomes; format: biochemical; settings: 0.1 nM to 10 μM
Summary of the method: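 Crude synaptosomes were prepared from rat caudate: homogenized in ice-cold 10% sucrose, spun at 1000 g for 10 min, supernatant kept. They were preloaded for 1 h with 9 nM [3H]MPP+ in Krebs-phosphate buffer; all buffers contained 1 μM reserpine. Test compound was applied at 0.1 nM–10 μM in triplicate. Release was stopped by vacuum filtration and counted by scintillation. EC50 was derived by nonlinear regression; n=3.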

SERT [6] = molecular target: T2, SERT; experiment: Release of [3H]5-HT from rat brain synaptosomes; format: biochemical
human DAT [7] = molecular target: T3, human DAT; experiment: Efflux; format: cell-based; settings: HEK-293 human DAT, 10 μM drug, with or without 10 μM monensin
human SERT [8] = molecular target: T4, human SERT; experiment: Efflux; format: cell-based; settings: HEK-293 human SERT; for [3H]5-HT efflux at SERT: 10 μM drug; for effect of monensin on drug-evoked [3H]5-HT efflux at SERT: 10 μM drug plus 10 μM monensin
Summary of the method: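 HEK-293 cells stably expressing YFP-tagged human SERT, seeded at 40,000 cells/well on poly-D-lysine-coated coverslips. Preloaded with 0.3 μM radiolabelled substrate for 20 min at 37 °C, then superfused at 25 °C, 0.7 mL/min, with Krebs Ringer HEPES (pH 7.4). Fractions collected every 2 min. After a 40-min washout baseline, 10 μM test compound was added alone or with 10 μM monensin. Cells were lysed in 1% SDS and counted by scintillation. Analysis: two-way ANOVA with Tukey; n=3, triplicate.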

human DAT [9] = molecular target: T3, human DAT; experiment: Transporter-mediated ionic currents, whole cell patch clamp, HEK-293 human DAT; format: cell-based; settings: voltage clamped to −60 mV, 300 nM to 300 μM
Summary of the method: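 HEK-293 cells stably expressing human DAT were seeded at low density 24 h before recording. Whole-cell voltage clamp was held at −60 mV, with K-gluconate/EGTA pipette solution (pH 7.2) and NaCl/glucose HEPES bath (pH 7.4). Test compound (300 nM–300 μM) was applied by rapid superfusion. Passive holding currents were subtracted, traces low-pass filtered at 100 Hz, and currents normalised to 10 μM endogenous substrate. One-way ANOVA; n=3.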

human SERT [10] = molecular target: T4, human SERT; experiment: Transporter-mediated ionic currents, whole cell patch clamp, HEK-293 human SERT; format: cell-based; settings: voltage clamped to −60 mV, 300 nM to 300 μM
[11] = test system: extracellular dopamine and 5-HT in nucleus accumbens; experiment: In vivo microdialysis in the nucleus accumbens of conscious rats; settings: rat nucleus accumbens dialysate
Summary of the method: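 Male Sprague-Dawley rats (300–400 g) were implanted under ketamine/xylazine with a jugular catheter and a nucleus accumbens guide cannula, then recovered ≥1 week. Probes were perfused with Ringer's at 0.6 μL/min, and 20-min dialysates were assayed for dopamine and 5-HT by HPLC-ECD. After three stable baselines, rats received 1 mg/kg i.v. at time zero, then 3 mg/kg at 60 min; controls received saline 1 mL/kg. Data are % of baseline; N=6–7/group; two-way ANOVA, Bonferroni.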

motor activity = experiment: Motor activity and stereotypy; format: in vivo, rat; settings: rats, 1 and 3 mg/kg i.v.; for motor activity (forward locomotion): compared to saline
Summary of the method: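 Conscious, tethered male Sprague-Dawley rats were acclimated overnight in photobeam arenas and tracked for forward locomotion and stereotypy during microdialysis. Dosing was i.v. via jugular catheter: 1 mg/kg at time zero, then 3 mg/kg 60 min later; saline controls received 1 mL/kg on the same schedule. Data are % of basal preinjection values; N=6–7/group; two-way ANOVA (treatment × time) with Bonferroni tests against saline.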

DAT and SERT = settings: HEK-293 cells, uptake inhibition; ref Simmler et al. 2013; 2014; cited from earlier work
DAT [12] = settings: 100 μM drug; ref Dolan et al. (2018); cited from earlier work
[13] = 3 mg/kg i.v. given 60 min after 1 mg/kg

T1 sequence (P23977 whole entry): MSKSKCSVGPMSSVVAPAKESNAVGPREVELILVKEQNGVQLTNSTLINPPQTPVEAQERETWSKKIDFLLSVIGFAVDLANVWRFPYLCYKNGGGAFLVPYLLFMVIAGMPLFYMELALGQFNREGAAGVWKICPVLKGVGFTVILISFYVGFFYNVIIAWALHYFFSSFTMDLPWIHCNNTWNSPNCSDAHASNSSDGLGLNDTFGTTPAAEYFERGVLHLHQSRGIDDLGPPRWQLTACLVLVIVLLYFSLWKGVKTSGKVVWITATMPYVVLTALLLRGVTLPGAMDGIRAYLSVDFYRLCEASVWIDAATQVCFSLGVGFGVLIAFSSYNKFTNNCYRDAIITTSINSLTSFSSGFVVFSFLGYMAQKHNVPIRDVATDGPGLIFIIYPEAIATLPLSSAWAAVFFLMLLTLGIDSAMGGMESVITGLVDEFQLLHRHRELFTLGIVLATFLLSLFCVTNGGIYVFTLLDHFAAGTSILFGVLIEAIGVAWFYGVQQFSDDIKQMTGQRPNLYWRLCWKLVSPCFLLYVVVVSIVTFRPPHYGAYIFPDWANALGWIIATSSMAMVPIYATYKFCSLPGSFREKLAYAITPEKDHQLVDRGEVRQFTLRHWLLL

Structure (SMILES): CCC(NC)C(=O)c1ccc2c(c1)OCO2 (stereo not shown) [butylone, 1-(1,3-Benzodioxol-5-yl)-2-(methylamino)butan-1-one]
- IC50 (DAT [1]): 400 ± 20 nM
- DAT/SERT ratio ([DAT IC50]^−1/[SERT IC50]^−1) (DAT [1]): 3.6
- IC50 (SERT [2]): 1430 ± 160 nM
- IC50 (human DAT [3]): 1440 ± 100 nM
- IC50 (human SERT [4]): 24400 ± 2000 nM
- release of [3H]MPP+ at DAT (DAT [5]): failed to produce efficacious release
- EC50 (SERT [6]): 330 ± 40 nM
- [3H]MPP+ efflux at DAT (human DAT [7]): neither butylone nor pentylone evoked [^3H]MPP^+ efflux at DAT
- [3H]5-HT efflux at SERT (human SERT [8]): evoked [^3H]5-HT efflux at SERT
- effect of monensin on drug-evoked [3H]5-HT efflux at SERT (human SERT [8]): markedly enhanced
- transporter-mediated currents at DAT (human DAT [9]): no discernable currents
- SERT-mediated inward currents (human SERT [10]): dose-related induction of SERT-mediated inward currents
- extracellular 5-HT levels increase ([11]; 1 mg/kg i.v.): 3 fold
- extracellular dopamine levels above baseline ([11]; 1 mg/kg i.v.): 2 fold
- extracellular 5-HT levels increase [11, 13]: ~7 fold
- extracellular dopamine levels increase [11, 13]: about 3.5 fold
- motor activity (forward locomotion) (motor activity): increased motor activity
- DAT/SERT ratio (DAT and SERT): 2.1
- drug-induced current at DAT as fraction of current induced by dopamine (DAT [12]): < 20%

Structure (SMILES): CCCC(NC)C(=O)c1ccc2c(c1)OCO2 (stereo not shown) [pentylone, 1-(1,3-benzodioxol-5-yl)-2-(methylamino)pentan-1-one]
- IC50 (DAT [1]): 120 ± 10 nM
- DAT/SERT ratio ([DAT IC50]^−1/[SERT IC50]^−1) (DAT [1]): 11.4
- IC50 (SERT [2]): 1360 ± 100 nM
- IC50 (human DAT [3]): 310 ± 70 nM
- IC50 (human SERT [4]): 11700 ± 500 nM
- release of [3H]MPP+ at DAT (DAT [5]): failed to produce efficacious release
- EC50 (SERT [6]): 1030 ± 180 nM
- efficacy of SERT-mediated release (SERT [6]; rat brain synaptosomes, [3H]5-HT release): 48 % of Emax
- [3H]MPP+ efflux at DAT (human DAT [7]): neither butylone nor pentylone evoked [^3H]MPP^+ efflux at DAT
- [3H]5-HT efflux at SERT (human SERT [8]): evoked [^3H]5-HT efflux at SERT
- effect of monensin on drug-evoked [3H]5-HT efflux at SERT (human SERT [8]): markedly enhanced
- transporter-mediated currents at DAT (human DAT [9]): no discernable currents
- SERT-mediated inward currents (human SERT [10]): dose-related induction of SERT-mediated inward currents
- extracellular 5-HT levels increase ([11]; 1 mg/kg i.v.): no effect
- extracellular dopamine levels above baseline ([11]; 1 mg/kg i.v.): 2 fold
- extracellular 5-HT levels increase [11, 13]: 3 fold
- extracellular dopamine levels increase [11, 13]: about 3.5 fold
- motor activity (forward locomotion) (motor activity): increased motor activity
- stereotypy (repetitive movements) (motor activity; post hoc tests vs saline): increased stereotypy
- DAT/SERT ratio (DAT and SERT): 6.2
- drug-induced current at DAT as fraction of current induced by dopamine (DAT [12]): < 20%
